This note sets out measurements from the array DNA melting data of Ke et al. (doi:10.1101/2024.01.08.574731).

Series [1] is described as follows: folding enthalpy; higher = less favourable; fluorescence melt of hairpins on a sequencing array, two-state fit. Particulars: sodium 0.088 M. In a few lines:
(§1)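 On a sequenced MiSeq flow cell, library hairpins with annealed Cy3 and quencher oligos were imaged for Cy3 fluorescence in 2.5 °C steps up to 60 °C, in 50 mM Na-HEPES pH 8.0, 25 mM NaCl. Normalisation used pre-quench Cy3 and control constructs. Bootstrapped two-state fits gave melting temperature and folding enthalpy, combined by inverse variance across four replicates and with fitted temperatures raised by 9.35 °C to match UV melts.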

Series [2] can be described thus: melting temperature; fluorescence melt of hairpins on a sequencing array, two-state fit, raised by 9.35 °C to match UV melts. Particulars: sodium 0.088 M. In a few lines: as §1

On to GGTAGGGGAAACCCTGCC ((.((((....)))).)), for which the folding enthalpy in series [1] was -39.5 kcal/mol. Moreover, the Tm in series [2] amounted to 53.6 °C.

As for GGTAGTCGAAAGACCACC (((.(((....))).))), the folding enthalpy in series [1] is -24.7 kcal/mol. Further, the Tm in series [2] came to 45.7 °C.

Regarding GGTATAGAAATATACC ((((((....)))))), the folding enthalpy in series [1] is -26.4 kcal/mol. In addition, in series [2], the Tm came out at 41.9 °C.

In the case of GGTATAGGAAACTATATC (.(((((....))))).), in series [1], the folding enthalpy is -17.1 kcal/mol. For the same sequence, in series [2], the Tm was 31.2 °C.

For the sequence GGTATAGGAAACTATGCC ((.((((....)))).)), in series [1], the folding enthalpy was -33.1 kcal/mol. The Tm in series [2] worked out at 43.2 °C.

For GGTATCGAAAGATAAACC ((((((....)))..))), in series [1], the folding enthalpy is -18.4 kcal/mol. In addition, the Tm in series [2] came to 30.4 °C.

Take GGTATCGAAAGATCGACC ((((((....)))..))): in series [1], the folding enthalpy was -16.9 kcal/mol. Further, the Tm in series [2] was 27.8 °C.

GGTATCGAAAGATGTACC ((((((....)))..))): the folding enthalpy in series [1] was -23.2 kcal/mol. The Tm in series [2] came to 32.5 °C.

In the case of GGTATCTCGAAAGAGACC (((..(((....)))))), the folding enthalpy in series [1] was -21.1 kcal/mol. Moreover, the Tm in series [2] came to 35.2 °C.

As for GGTATGGAAACATACC ((((((....)))))), the folding enthalpy in series [1] is -41.9 kcal/mol. Moreover, in series [2], the Tm was found to be 53.4 °C.

In the case of GGTATGGGAAACCATACC (((((((....))))))), in series [1], the folding enthalpy was -45.3 kcal/mol. Besides, the Tm in series [2] stood at 58 °C.

For GGTATGGGAAACTATACC (((((.(....).))))), the folding enthalpy in series [1] is -26.6 kcal/mol. Moreover, in series [2], the Tm came out at 41.4 °C.

Regarding GGTATGTCGAAAGACACC (((..(((....)))))), the folding enthalpy in series [1] was -12.1 kcal/mol. Also, the Tm in series [2] was 34.8 °C.

In the case of GGTATTCGAAAGAAGACC (((.(((....))).))), the folding enthalpy in series [1] is -43.2 kcal/mol. The Tm in series [2] was 50.8 °C.

GGTCAACGAAAGTTCACC (((.(((....))).))): the folding enthalpy in series [1] was -22.3 kcal/mol. Also, in series [2], the Tm turned out to be 35.1 °C.

In the case of GGTCAAGAAATTGACC ((((((....)))))), the folding enthalpy in series [1] was -41.4 kcal/mol. The Tm in series [2] stood at 52.7 °C.

As for GGTCAAGGAAACTCGACC ((((.((....)).)))), the folding enthalpy in series [1] was -26.6 kcal/mol. Also, the Tm in series [2] was found to be 40.8 °C.

With GGTCAAGGAAACTTGACC (((((((....))))))), the folding enthalpy in series [1] is -43 kcal/mol. Further, the Tm in series [2] worked out at 63.5 °C.

On to GGTCAATCGAAAGATACC (((..(((....)))))), for which, in series [1], the folding enthalpy is -13.3 kcal/mol. Moreover, in series [2], the Tm turned out to be 26.9 °C.

On to GGTCACCGAAAGGTCACC (((.(((....))).))), for which the folding enthalpy in series [1] was -25.6 kcal/mol. Also, the Tm in series [2] is 43.9 °C.

Turning to GGTCACGAAAGTGATACC ((((((....)))..))), the folding enthalpy in series [1] was -11.7 kcal/mol. In addition, the Tm in series [2] came to 44.7 °C.

As to GGTCACGAAAGTGGCACC ((((((....)))..))), the folding enthalpy in series [1] is -11.7 kcal/mol. In series [2], the Tm came to 47.6 °C.

For the sequence GGTCACGAAAGTGGGACC ((((((....)))..))), the folding enthalpy in series [1] was -23.4 kcal/mol. Moreover, the Tm in series [2] turned out to be 48 °C.

For the sequence GGTCACGGAAACGTGGTC (..((((....))))..), in series [1], the folding enthalpy was -16.8 kcal/mol. For the same sequence, the Tm in series [2] was 39.6 °C.

With GGTCAGGGAAACCTGACC (((((((....))))))), in series [1], the folding enthalpy is -36.6 kcal/mol. Moreover, in series [2], the Tm came to 67.2 °C.

With GGTCATGAAAATGACC ((((((....)))))), the folding enthalpy in series [1] is -38 kcal/mol. In addition, the Tm in series [2] was determined as 59.5 °C.

For GGTCATGCGAAAGCAACC (((..(((....)))))), the folding enthalpy in series [1] was -8.01 kcal/mol. The Tm in series [2] amounted to 27 °C.

Regarding GGTCCACGAAAGTGACC (((.(((....)))))), in series [1], the folding enthalpy is -24.4 kcal/mol. Also, the Tm in series [2] was 52.5 °C.

Take GGTCCACGAAAGTGTACC (((.(((....))).))): in series [1], the folding enthalpy is -21.7 kcal/mol. For the same sequence, in series [2], the Tm was determined as 50 °C.

Regarding GGTCCCCGAAAGGGCACC (((.(((....))).))), the folding enthalpy in series [1] was -19.3 kcal/mol. Moreover, in series [2], the Tm worked out at 49 °C.

Turning to GGTCCCGAAAGGGCAACC ((((((....)))..))), the folding enthalpy in series [1] is -12.4 kcal/mol. Moreover, the Tm in series [2] amounted to 38.4 °C.

Regarding GGTCCCGAAAGGGCCACC ((((((....)))..))), in series [1], the folding enthalpy is -11.7 kcal/mol. Besides, the Tm in series [2] came to 55 °C.

In the case of GGTCCCGAAAGGGTACC ((((((....))).))), the folding enthalpy in series [1] is -23.4 kcal/mol. Besides, in series [2], the Tm was 55.5 °C.

As to GGTCCCGGAAACGGGATC (.(((((....))))).), in series [1], the folding enthalpy was -24.2 kcal/mol. In series [2], the Tm was 57.1 °C.

Turning to GGTCCCTCGAAAGAGACC (((..(((....)))))), the folding enthalpy in series [1] was -17.1 kcal/mol. In addition, the Tm in series [2] was 34.8 °C.

With GGTCCGCGAAAGCGCACC (((.(((....))).))), the folding enthalpy in series [1] was -20.9 kcal/mol. For the same sequence, the Tm in series [2] is 48.3 °C.

With GGTCCGGGAAACCGAACC (((.(((....))).))), the folding enthalpy in series [1] is -29.1 kcal/mol. For the same sequence, the Tm in series [2] stood at 46.8 °C.
